Some results are limits rather than exact numbers.

The test system of experiment [1] is Mus musculus. In words: Inhibition of locomotor activity(LMA) in mouse after ip administration of the compound. The class given is functional. The gist of the method: (§1)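 Mice given compound ip, then tested immediately for 1 h in darkened cylindrical photobeam chambers. Activity expressed as percent inhibition relative to vehicle-treated animals.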
For experiment [2], the system named is Rattus norvegicus. Nature of the experiment: Percent reversal of the increase on DOPA levels in the striatum of GBL-treated rats administered ip with 10 mg/kg of compound. The settings on record: route intraperitoneal. It is filed as functional. In a few lines:
(§2)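 Male Long-Evans rats received compound 1 h before sacrifice. GBL (750 mg/kg ip) and the decarboxylase inhibitor NSD 1015 (100 mg/kg ip) were given 30 min before sacrifice. Striatal DOPA was measured by HPLC with electrochemical detection. Result reported as percent reversal of the GBL-induced DOPA increase, n = 4.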

Experiment [3] addresses T1, D(2) dopamine receptor (Homo sapiens, UniProt P14416). In words: In vitro binding affinity is the ability to displace [3H]N-0437 from human Dopamine receptor D2 expressed in CHO-K1 cells. It is filed as cell-based.
The target of experiment [4] is T2, D(3) dopamine receptor (Homo sapiens, UniProt P35462). Nature of the experiment: In vitro binding affinity is the ability to displace [3H]spiperone from human Dopamine receptor D3 expressed in CHO-K1 cells. It is filed as cell-based.
T2 sequence (P35462 whole entry): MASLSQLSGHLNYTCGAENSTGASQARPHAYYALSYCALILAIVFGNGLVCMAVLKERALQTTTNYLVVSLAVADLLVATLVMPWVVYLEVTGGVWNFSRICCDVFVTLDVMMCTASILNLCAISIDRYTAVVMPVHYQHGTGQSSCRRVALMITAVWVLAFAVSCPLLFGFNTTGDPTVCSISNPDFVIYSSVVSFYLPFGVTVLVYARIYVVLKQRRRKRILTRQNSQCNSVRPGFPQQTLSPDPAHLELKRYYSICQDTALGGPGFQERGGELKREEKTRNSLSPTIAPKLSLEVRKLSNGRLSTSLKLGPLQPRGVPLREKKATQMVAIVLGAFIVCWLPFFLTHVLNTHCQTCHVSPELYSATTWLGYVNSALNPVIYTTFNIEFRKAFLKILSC
Experiment [5] concerns the target T1, D(2) dopamine receptor. In words: In vitro binding affinity is the ability to displace [3H]spiperone from human Dopamine receptor D2 expressed in CHO-K1 cells. The class given is cell-based.
The test system of experiment [6] is Mus musculus. In words: Inhibition of locomotor activity(LMA) in mouse after ip administration of the compound. The class given is functional. In a few lines: as §1
Experiment [7] concerns Rattus norvegicus. In words: Percent reversal of the increase on DOPA levels in the striatum of GBL-treated rats administered ip with 10 mg/kg of compound. The class given is functional. The settings on record: route intraperitoneal. In a few lines:
as §2

Experiment [8] addresses T2, D(3) dopamine receptor. In words: In vitro binding affinity is the ability to displace [3H]spiperone from human Dopamine receptor D3 expressed in CHO-K1 cells. It is filed as cell-based. The gist of the method: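 CHO-K1 cells stably expressing human D3 receptor, grown in F-12 medium with 10% fetal bovine serum under humidified 5% CO2/95% air.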
Experiment [9] has as its system Rattus norvegicus. Nature of the experiment: Inhibition of locomotor activity(LMA) in rat after sc administration of the compound.
For experiment [10], the system named is Rattus norvegicus. The description is as above. The source holds these as a separate data set.

T1 sequence (P14416 whole entry): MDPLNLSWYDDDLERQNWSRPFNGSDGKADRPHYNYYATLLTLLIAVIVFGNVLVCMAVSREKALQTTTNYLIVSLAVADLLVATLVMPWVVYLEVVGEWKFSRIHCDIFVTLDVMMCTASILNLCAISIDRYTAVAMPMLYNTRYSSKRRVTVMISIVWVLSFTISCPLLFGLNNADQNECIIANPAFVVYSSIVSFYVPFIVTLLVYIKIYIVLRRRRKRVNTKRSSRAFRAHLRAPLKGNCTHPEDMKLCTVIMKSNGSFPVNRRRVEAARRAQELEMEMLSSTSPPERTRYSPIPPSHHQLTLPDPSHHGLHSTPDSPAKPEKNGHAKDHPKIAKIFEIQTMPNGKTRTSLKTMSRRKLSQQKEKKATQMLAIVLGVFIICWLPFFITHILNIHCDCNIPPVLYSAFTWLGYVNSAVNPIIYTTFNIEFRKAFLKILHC

By ED50 is commonly meant the dose at which the effect has come halfway, by size or by number of responders. Higher therefore signals weaker potency. In general, Ki refers to the equilibrium dissociation constant of an inhibitor or competing ligand from its target. Low readings indicate tighter binding, high ones weaker binding. `CCCN(CCC)C1CCc2nc(OC)ccc2C1` (centres undefined) yielded a median effective dose (ED50) in the experiment with Mus musculus [1] of over 30 mg/kg. In addition, the Decrease in the experiment with Rattus norvegicus [2] is listed as 62%. The inhibition constant Ki at D(2) dopamine receptor [3] was 1200 nM; at D(3) dopamine receptor [4], 158 nM; on D(2) dopamine receptor [5], over 3330 nM.
Molecule `CCCN(CCC)C1CCc2nc(N)sc2C1` (centres undefined) registered an ED50 with Mus musculus [6] of over 30 mg/kg. The figures for the Ki on D(2) dopamine receptor [3], on D(3) dopamine receptor [8] and on D(2) dopamine receptor [5] were 57 nM, 1.9 nM and 462 nM, respectively. For the same molecule, the Decrease in the experiment with Rattus norvegicus [7] worked out at 88%.
Consider `CCCN(CCC)C1CCc2ncccc2C1` (centres undefined), for which the 50% effective dose (ED50) in the experiment with Mus musculus [1] was 0.08 mg/kg; in the experiment on Rattus norvegicus [9], 0.01 mg/kg. Moreover, in the experiment with Rattus norvegicus [2], the Decrease is given as 86%. Also, the Ki came out at 466 nM on D(2) dopamine receptor [3], 4.97 nM at D(3) dopamine receptor [4] and 272 nM on D(2) dopamine receptor [5].
In the case of `CCCN(CCC)C1CCc2cc(OC)ccc2C1` (centres undefined), the results for the Ki on D(2) dopamine receptor [3], on D(3) dopamine receptor [4] and on D(2) dopamine receptor [5] were 3940 nM, 366 nM and over 10000 nM, respectively.
Turning to `CCCN(CCC)C1CCc2nc(N)ccc2C1` (centres undefined), the values for the ED50 in the experiment on Mus musculus [1] and in the experiment with Rattus norvegicus [9] were 0.25 mg/kg and 0.05 mg/kg, respectively. In addition, the Decrease with Rattus norvegicus [2] is 86%. For the same molecule, the values for the Ki on D(2) dopamine receptor [3], on D(3) dopamine receptor [4] and at D(2) dopamine receptor [5] were 5 nM, 0.87 nM and 17.1 nM, respectively.
The Inhibition is how much of the control response was suppressed. Consider `CCCN(CCC)C1CCc2n[nH]cc2C1` (centres undefined), for which, in the experiment with Rattus norvegicus [10], the Inhibition is reported as 45%. In the experiment on Mus musculus [1], it took a dose of 0.64 mg/kg to reach the 50% effect level (ED50). Besides, in the experiment with Rattus norvegicus [2], the Decrease stood at 91%. Further, the results for the Ki at D(2) dopamine receptor [3], at D(3) dopamine receptor [8] and at D(2) dopamine receptor [5] were 523 nM, 36 nM and over 3330 nM, respectively.
As to `CCCN(CCC)C1CCc2c(O)cccc2C1` (centres undefined) [5-OH-DPAT], the ED50 in the experiment with Mus musculus [1] was found to be 0.01 mg/kg; in the experiment with Rattus norvegicus [9], 0.004 mg/kg. In addition, the Decrease with Rattus norvegicus [2] stood at 70%.
